Measured values taken from ChEMBL document CHEMBL1144512, “Synthesis and trypanocidal activity of ent-kaurane glycosides” (2007).
Active and inactive are the calls of the source. No cut-off for these calls is given here.

Columns and labels:
Trypanosoma cruzi [1] = experiment: Trypanocidal activity against Trypanosoma cruzi Y blood stream trypomastigotes assessed as parasite lysis at 0.31 mM relative to control; format: functional
In short: (§1)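 Infected blood with Y-strain bloodstream trypomastigotes was exposed to compound in 1% DMSO plus TCM199 at final 0.31–5.0 mM. Tubes were incubated 24 h at 4C. An aliquot was examined microscopically and parasites counted. Activity was calculated as percent parasite reduction versus negative control (1% DMSO + TCM199). DMSO and gentian violet control tubes were run in parallel.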

Trypanosoma cruzi [2] = experiment: Trypanocidal activity against Trypanosoma cruzi Y blood stream trypomastigotes assessed as parasite lysis at 2.50 mM relative to control; format: functional; in short: as §1
Trypanosoma cruzi [3] = experiment: Trypanocidal activity against Trypanosoma cruzi Y blood stream trypomastigotes assessed as parasite lysis at 0.63 mM relative to control; format: functional; in short: as §1
Trypanosoma cruzi [4] = experiment: Trypanocidal activity against blood stream Trypanosoma cruzi Y trypomastigotes assessed as parasite lysis at 5 mM relative to control; format: functional; in short: as §1
Trypanosoma cruzi [5] = experiment: Trypanocidal activity against Trypanosoma cruzi Y blood stream trypomastigotes assessed as parasite lysis at 1.25 mM relative to control; format: functional; in short: as §1
Trypanosoma cruzi [6] = experiment: Trypanocidal activity in Swiss albino mouse inoculated with Trypanosoma cruzi Y blood trypomastigotes assessed as parasitaemia reduction administered after 7th day of inoculation at 250 mg/kg, po after 6 hrs relative to control; format: functional; parameters: scale not given: the % may be the effect or the level left
In short: (§2)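 Male Swiss albino mice (18–20 g, 30 days old) were infected ip with 5×10^4 Y-strain blood trypomastigotes. At peak parasitaemia (day 7), a single oral 250 mg/kg dose in DMSO 0.1 mL plus LIT 0.9 mL was given. Circulating parasites were counted microscopically before and 4 and 6 h after dosing. Percent reduction was taken versus pre-treatment count, with three mice per group, mean ± SD, and Split-Plot test.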

Trypanosoma cruzi [7] = experiment: Trypanocidal activity in Swiss albino mouse inoculated with Trypanosoma cruzi Y blood trypomastigotes assessed as parasitaemia reduction administered after 7th day of inoculation at 250 mg/kg, po after 4 hrs relative to control; format: functional; parameters: scale not given: the % may be the effect or the level left; in short: as §2
Blood [8] = experiment: Induction of total haemolysis in Albino mouse blood infected with Trypanosoma cruzi Y at 1.25 mM; format: functional, tissue-based
In short: (§3)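 Erythrocyte lysis was scored in the in vitro trypomastigote tubes as partial or total haemolysis. Infected blood (0.2 mL) was mixed with compound in 1% DMSO plus TCM199 at final 0.31, 0.63, 1.25, 2.50 and 5.0 mM. Tubes were incubated 24 h at 4C and examined microscopically.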

Blood [9] = experiment: Induction of total haemolysis in Albino mouse blood infected with Trypanosoma cruzi Y at 5 mM; format: functional, tissue-based; in short: as §3
Blood [10] = experiment: Induction of total haemolysis in Albino mouse blood infected with Trypanosoma cruzi Y at 2.5 mM; format: functional, tissue-based; in short: as §3

Compound | Activity (Trypanosoma cruzi [1]) [%] | Activity (Trypanosoma cruzi [2]) [%] | Activity (Trypanosoma cruzi [3]) [%] | Activity (Trypanosoma cruzi [4]) [%] | Activity (Trypanosoma cruzi [5]) [%] | Activity (Trypanosoma cruzi [6]) [%] | Activity (Trypanosoma cruzi [7]) [%] | Activity (Blood [8]) | Activity (Blood [9]) | Activity (Blood [10])
COC(=O)[C@]1(C)CCC[C@@]2(C)C3CC[C@@H]4C[C@@]3(CCC21)C[C@@H]4CO (stereo partly specified) | 45 | 100 | 94 | 100 | – | – | – | – | – | –
C=C1C[C@@]23CCC4[C@](C)(CO[C@@H]5O[C@@H](CO)[C@H](O)[C@@H](O)[C@@H]5OC(C)=O)CCC[C@@]4(C)C2CC[C@@H]1C3 (stereo partly specified) | – | 0 | – | 56 | 0 | – | – | – | – | –
O=C(Cn1ccnc1[N+](=O)[O-])NCc1ccccc1 [BENZNIDAZOLE] | – | – | – | – | – | 92.6 | 91.7 | – | – | –
C=C1C[C@@]23CC[C@H]4[C@@](C)(CCC[C@@]4(C)C(=O)O)[C@@H]2CC[C@@H]1C3 [KAURENOIC ACID] | 0 | 100 | 90 | 100 | 100 | – | – | Active | Active | Active
C=C1C[C@@]23CCC4[C@@](C)(CCC[C@@]4(C)C(=O)OC)C2CC[C@@H]1C3 (stereo partly specified) | 45 | 100 | 48 | 100 | 88 | 51.5 | 56.5 | – | – | –
CN(C)c1ccc(C(=C2C=CC(=[N+](C)C)C=C2)c2ccc(N(C)C)cc2)cc1.[Cl-] [GENTIAN VIOLET] | 67 | 100 | 100 | – | 100 | – | – | – | – | –
C=C1C[C@@]23CC[C@@H]4[C@](C)(CO)CCC[C@@]4(C)[C@@H]2CC[C@H]1C3 | – | 72 | – | 100 | 66 | – | – | – | – | –
